Assay results taken from ChEMBL document CHEMBL2311525, “Design, synthesis, and pharmacological properties of new heteroarylpyridine/heteroarylpyrimidine derivatives as CB(2) cannabinoid receptor partial agonists” (J Med Chem, 2013).

How the values were obtained:
Cannabinoid receptor 2 [1] = biological target: T1, Cannabinoid receptor 2 (Homo sapiens, UniProt P34972); assay: Agonist activity at human CB2 receptor expressed in CHO cells assessed as forskolin-stimulated [3H]cyclic-AMP accumulation by scintillation counting analysis relative to WIN 55,212-2; type: functional, cell-based
Procedure, shortened: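 CHO cells stably expressing human CB2, 1 × 10^6 cells/assay, in buffered saline (10 mM MgCl2, 5 mM glucose, 5 mM HEPES, pH 7.4, 37 °C) with 0.5 mM Ro 20-1724. Preincubated 10 min at 37 °C, then tested with 1 μM forskolin. Stopped with cold 6% TCA and ether-extracted. cAMP read by [3H]cAMP competition binding to beef adrenal binding protein with charcoal separation.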

Cannabinoid receptor 2 [2] = biological target: T1, Cannabinoid receptor 2; assay: Agonist activity at human CB2 receptor expressed in CHO cells assessed as forskolin-stimulated [3H]cyclic-AMP accumulation by scintillation counting analysis; type: functional, cell-based
Cannabinoid receptor 1 [3] = biological target: Cannabinoid receptor 1 (Rattus norvegicus, UniProt P20272); assay: Displacement of [3H]CP-55,940 from Sprague-Dawley rat brain CB1 receptor by scintillation counting analysis
Procedure, shortened: (§1)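 Male Sprague-Dawley rat brain membranes, prepared by spinning at 2000g and then 40000g, in 50 mM Tris-HCl with 1 mM EDTA, 3 mM MgCl2 and 0.5% fatty-acid-free BSA, pH 7.4. Incubated with 1.0 nM [3H]CP-55,940, 40 μg protein/100 μL and test compound at 1 nM–10 μM. Filtered on GF/C. Ki by Cheng–Prusoff, n = 4.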

Cannabinoid receptor 2 [4] = biological target: T2, Cannabinoid receptor 2 (Rattus norvegicus, UniProt Q9QZN9); assay: Displacement of [3H]CP-55,940 from Sprague-Dawley rat spleen CB2 receptor by scintillation counting analysis
T2 sequence (Q9QZN9 whole entry): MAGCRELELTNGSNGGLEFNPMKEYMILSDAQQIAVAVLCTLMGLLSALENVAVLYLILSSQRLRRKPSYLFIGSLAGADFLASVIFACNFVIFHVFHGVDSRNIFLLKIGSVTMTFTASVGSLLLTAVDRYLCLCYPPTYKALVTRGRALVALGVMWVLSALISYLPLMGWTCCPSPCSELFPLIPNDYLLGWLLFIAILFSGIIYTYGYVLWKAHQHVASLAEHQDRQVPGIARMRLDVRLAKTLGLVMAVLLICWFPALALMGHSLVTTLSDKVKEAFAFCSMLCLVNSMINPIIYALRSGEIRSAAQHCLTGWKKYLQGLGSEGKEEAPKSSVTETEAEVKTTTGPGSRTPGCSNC
Procedure, shortened: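 Male Sprague-Dawley rat spleen membranes, prepared by spinning at 2000g and then 40000g, in 50 mM Tris-HCl with 1 mM EDTA, 3 mM MgCl2 and 0.5% fatty-acid-free BSA, pH 7.4. Filtered on GF/C.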

Cannabinoid receptor 2 [5] = biological target: T1, Cannabinoid receptor 2; assay: Displacement of [3H]CP-55,940 from human recombinant CB2 receptor expressed in CHO cell membranes after 60 mins by scintillation counting analysis
Homo sapiens = species on record: Homo sapiens; assay: Selectivity index, ratio of Ki for human recombinant CB1 receptor to Ki for human recombinant CB2 receptor
Cannabinoid receptor 1 [6] = biological target: T3, Cannabinoid receptor 1 (Homo sapiens, UniProt P21554); assay: Displacement of [3H]CP-55,940 from human recombinant CB1 receptor expressed in CHO cell membranes after 90 mins by scintillation counting analysis
[7] = biological target: Cannabinoid receptor 1 (Rattus norvegicus) (UniProt P20272); assay: Displacement of [3H]CP-55,940 from Sprague-Dawley rat brain CB1 receptor at 1 to 10000 nM by scintillation counting analysis; procedure, shortened: as §1
Cannabinoid receptor 1 [8] = biological target: T3, Cannabinoid receptor 1; assay: Displacement of [3H]CP-55,940 from human recombinant CB1 receptor expressed in CHO cell membranes at 1 to 10000 nM after 90 mins by scintillation counting analysis
Procedure, shortened: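 Membranes from CHO cells expressing hCB1, spun at 100000g, in 50 mM Tris-HCl with 0.5% BSA, 5 mM MgCl2 and 2.5 mM EDTA, pH 7.4. Incubated with 0.5 nM [3H]CP-55,940 and compound at 1 nM–10 μM for 90 min at 30 °C. Filtered on GF/C and counted. Ki by Cheng–Prusoff, n = 4.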

T3 sequence (P21554 whole entry): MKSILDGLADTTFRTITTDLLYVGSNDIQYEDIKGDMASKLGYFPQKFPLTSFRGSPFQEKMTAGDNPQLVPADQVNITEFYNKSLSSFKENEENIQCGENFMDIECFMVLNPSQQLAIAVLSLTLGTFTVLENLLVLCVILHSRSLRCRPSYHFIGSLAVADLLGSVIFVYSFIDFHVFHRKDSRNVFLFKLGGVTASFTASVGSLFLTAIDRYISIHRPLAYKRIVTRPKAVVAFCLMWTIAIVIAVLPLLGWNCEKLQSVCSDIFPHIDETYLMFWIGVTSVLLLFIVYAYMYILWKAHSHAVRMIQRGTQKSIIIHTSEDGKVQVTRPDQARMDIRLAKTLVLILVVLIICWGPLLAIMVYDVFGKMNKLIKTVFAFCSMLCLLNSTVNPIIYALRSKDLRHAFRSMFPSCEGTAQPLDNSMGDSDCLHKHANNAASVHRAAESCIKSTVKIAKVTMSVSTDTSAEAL
Chain of Cannabinoid receptor 1 (Rattus norvegicus) (P20272 whole entry): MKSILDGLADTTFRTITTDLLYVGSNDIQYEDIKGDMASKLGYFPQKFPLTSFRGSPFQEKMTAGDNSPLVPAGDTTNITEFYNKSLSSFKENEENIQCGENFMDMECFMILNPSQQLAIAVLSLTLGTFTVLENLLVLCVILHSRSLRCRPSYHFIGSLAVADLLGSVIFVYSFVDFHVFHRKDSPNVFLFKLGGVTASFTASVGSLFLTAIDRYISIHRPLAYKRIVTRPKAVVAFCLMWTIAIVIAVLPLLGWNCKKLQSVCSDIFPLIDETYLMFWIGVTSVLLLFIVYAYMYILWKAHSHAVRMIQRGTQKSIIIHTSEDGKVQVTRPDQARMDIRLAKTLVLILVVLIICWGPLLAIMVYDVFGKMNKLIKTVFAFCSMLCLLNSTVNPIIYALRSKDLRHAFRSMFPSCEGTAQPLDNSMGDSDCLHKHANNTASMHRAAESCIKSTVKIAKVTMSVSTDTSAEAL
Chain of Cannabinoid receptor 1 (Rattus norvegicus, UniProt P20272) (P20272 whole entry): as above
T1 sequence (P34972 whole entry): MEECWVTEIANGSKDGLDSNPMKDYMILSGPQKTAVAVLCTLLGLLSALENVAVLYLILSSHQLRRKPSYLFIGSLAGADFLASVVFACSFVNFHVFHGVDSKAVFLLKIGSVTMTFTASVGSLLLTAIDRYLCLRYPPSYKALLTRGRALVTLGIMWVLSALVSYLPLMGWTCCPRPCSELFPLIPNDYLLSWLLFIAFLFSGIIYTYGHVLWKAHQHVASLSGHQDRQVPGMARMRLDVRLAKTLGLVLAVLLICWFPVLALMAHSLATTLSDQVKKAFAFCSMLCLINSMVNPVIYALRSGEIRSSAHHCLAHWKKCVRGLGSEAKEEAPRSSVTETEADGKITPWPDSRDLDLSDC

Row | Structure (SMILES) | Emax (Cannabinoid receptor 2 [1]) | EC50 (Cannabinoid receptor 2 [2]) | Ki (Cannabinoid receptor 1 [3]) | Ki (Cannabinoid receptor 2 [4]) | Ki (Cannabinoid receptor 2 [5]) | Ratio Ki (Homo sapiens) | Ki (Cannabinoid receptor 1 [6]) | inhibition [7] | inhibition (Cannabinoid receptor 1 [8])
1 | CCCCn1cc(C(=O)NC2CCCCC2)c(=O)c2c(C)nn(C)c21 | 38% | 1890 nM | 1530 nM | 145 nM | 138 nM | 9.1 | 1260 nM |  | 
2 | CCCn1cc(C(=O)NC2CCCCC2)c(=O)c2c(C)nn(C)c21 |  |  | 832 nM | 593 nM | 412 nM | 1.8 | 758 nM |  | 
3 | CCCCCn1cc(C(=O)NCC2CCCCC2)c(=O)c2c(C)nn(C)c21 | 41% | 1560 nM | 1040 nM | 508 nM | 372 nM | 3 | 1120 nM |  | 
4 | CCCCCn1cc(C(=O)NC2CCCCCC2)c(=O)c2c(C)csc21 | -95% | 65 nM | 67 nM | 8.23 nM | 6.95 nM | 7.5 | 52 nM |  | 
5 | CCCCCn1cc(C(=O)NC2CCCCC2)c(=O)c2c(-c3ccc(Cl)cc3)nn(C)c21 |  |  | > 10000 nM | 5020 nM | 3620 nM | > 2.8 | > 10000 nM | 15% | 22%
6 | CCCCCn1cc(C(=O)NC23CC4CC(CC(C4)C2)C3)c(=O)c2c(C)csc21 | -167% | 31 nM | 16.5 nM | 1.25 nM | 1.12 nM | 12.5 | 13.7 nM |  | 
7 | CCCCCn1cc(C(=O)NC2CCCCCC2)c(=O)c2cnn(C)c21 | 56% | 404 nM | 5200 nM | 130 nM | 103 nM | 44 | 4550 nM |  | 
8 | CCCCCn1cc(C(=O)Nc2ccccc2)c(=O)c2c(C)nn(C)c21 | 38% | 2160 nM | 1020 nM | 740 nM | 524 nM | 1.7 | 865 nM |  | 
9 | CCCCCn1cc(C(=O)NC23CC4CC(CC(C4)C2)C3)c(=O)c2c(C)c(C)sc21 | -178% | 34 nM | 52 nM | 4.26 nM | 3.27 nM | 15.9 | 43 nM |  | 
10 | CCCCCn1cc(C(=O)NC23CC4CC(CC(C4)C2)C3)c(=O)c2cnn(C)c21 | 67% | 41 nM | 5340 nM | 13.3 nM | 11.6 nM | 432 | 4750 nM |  | 
11 | CCCCCn1cc(C(=O)NC23CC4CC(CC(C4)C2)C3)c(=O)c2c(C(C)(C)C)nn(C)c21 | 43% | 1760 nM | 3430 nM | 417 nM | 363 nM | 10 | 3750 nM |  | 
12 | CCCCCn1cc(C(=O)NC23CC4CC(CC(C4)C2)C3)c(=O)c2c(C)nn(C)c21 | 68% | 49 nM | 832 nM | 11.4 nM | 9.51 nM | 84 | 800 nM |  | 
13 | CCCCCn1cc(C(=O)NC2CCCCC2)c(=O)c2c(C)csc21 | -64% | 107 nM | 98 nM | 14.8 nM | 12.3 nM | 7.2 | 86 nM |  | 
14 | CCCCCn1cc(C(=O)NC2CCCCC2)c(=O)c2c(C(C)(C)C)nn(C)c21 |  |  | > 10000 nM | 4030 nM | 3530 nM | > 2.8 | > 10000 nM | 19% | 23%
15 | CCCCCn1cc(C(=O)NCc2ccccc2)c(=O)c2c(C)nn(C)c21 |  |  | > 10000 nM | 4520 nM | 3650 nM | > 2.7 | > 10000 nM | 42% | 38%
16 | CCCCCn1cc(C(=O)NC23CC4CC(C)(CC(C)(C4)C2)C3)c(=O)c2c(C)nn(C)c21 | 71% | 45 nM | 3260 nM | 16.7 nM | 9.83 nM | 107 | 1050 nM |  | 

Row | Structure (SMILES) | Emax (Cannabinoid receptor 2 [1]) | EC50 (Cannabinoid receptor 2 [2]) | Ki (Cannabinoid receptor 1 [3]) | Ki (Cannabinoid receptor 2 [4]) | Ki (Cannabinoid receptor 2 [5]) | Ratio Ki (Homo sapiens) | Ki (Cannabinoid receptor 1 [6]) | inhibition [7] | inhibition (Cannabinoid receptor 1 [8])
17 | Cc1nn(C)c2c1c(=O)c(C(=O)NC1CCCCC1)cn2Cc1ccccc1 | 36% | 3820 nM | 4560 nM | 1100 nM | 956 nM | 4.4 | 4250 nM |  | 
18 | CCCCCn1cc(C(=O)NC2CCCCCC2)c(=O)c2c(C)noc21 | 99% | 35 nM | 184 nM | 50 nM | 18.5 nM | 7.8 | 145 nM |  | 
19 | CCCCCn1cc(C(=O)NC23CC4CC(CC(C4)C2)C3)c(=O)c2c(C)noc21 | 97% | 83 nM | 1490 nM | 26 nM | 21 nM | 69.9 | 1470 nM |  | 
20 | CCCCCn1cc(C(=O)NC2CCCCCC2)c(=O)c2c(-c3ccc(Cl)cc3)nn(C)c21 |  |  | > 10000 nM | 4050 nM | 2830 nM | > 3.5 | > 10000 nM | 12% | 17%
21 | CCCCCn1cc(C(=O)N[C@H]2CC[C@@H](C)CC2)c(=O)c2c(C)nn(C)c21 | 16% | 52 nM | 750 nM | 11.8 nM | 10.6 nM | 68 | 723 nM |  | 
22 | CCCCCn1cc(C(=O)NC23CC4CC(CC(C4)C2)C3)c(=O)n2ncnc12 | 60% | 87 nM | 850 nM | 21 nM | 20 nM | 35.6 | 712 nM |  | 
23 | CCCCCn1cc(C(=O)NC2CCCCC2)c(=O)c2c(C)noc21 | 98% | 14.3 nM | 187 nM | 38 nM | 8.74 nM | 17.7 | 155 nM |  | 
24 | CCCCCn1cc(C(=O)NC2CCCCCC2)c(=O)c2c(C)nn(C)c21 | 65% | 51 nM | 1620 nM | 35 nM | 11.2 nM | 23 | 252 nM |  | 
25 | CCCCCn1cc(C(=O)NC(C)CCC(C)C)c(=O)c2c(C)nn(C)c21 (stereo not given) | 46% | 827 nM | 2260 nM | 262 nM | 212 nM | 8.5 | 1800 nM |  | 
26 | CCCCCn1cc(C(=O)NC23CC4CC(CC(C4)C2)C3)c(=O)c2c(CC)nn(C)c21 | 51% | 162 nM | 2670 nM | 97 nM | 37 nM | 12 | 440 nM |  | 
27 | CCCCCn1cc(C(=O)NC2CCCCC2)c(=O)c2c(C)nn(C)c21 | 52% | 323 nM | 1420 nM | 100 nM | 85 nM | 5.9 | 500 nM |  | 
28 | CCCCCn1cc(C(=O)NC2CCCCC2)c(=O)c2cnn(C)c21 | 48% | 872 nM | 5650 nM | 250 nM | 237 nM | 22 | 5150 nM |  | 
29 | CCCCCCn1cc(C(=O)NC2CCCCC2)c(=O)c2c(C)nn(C)c21 | 27% | 1200 nM | 3220 nM | 480 nM | 325 nM | 12 | 3870 nM |  | 
30 | CCCCCn1cc(C(=O)NC2CCCCC2)c(=O)c2c(CC)nn(C)c21 | 32% | 2350 nM | 1120 nM | 516 nM | 469 nM | 2 | 957 nM |  | 
31 | CCCCCn1cc(C(=O)N[C@H]2CC[C@H](C)CC2)c(=O)c2c(C)nn(C)c21 | 14% | 58 nM | 4800 nM | 13.3 nM | 11.4 nM | 401 | 4570 nM |  | 
32 | CCCCCn1cc(C(=O)NC23CC4CC(CC(C4)C2)C3)c(=O)n2nc(-c3ccccc3)nc12 |  |  | 560 nM | 4.83 nM | 3.58 nM | 146 | 523 nM |  | 
